# Test results published in publication PMC11650976 (Dalton Transactions (Cambridge, England : 2003), 2024).
# Tests used:
# BT-333 (glioblastoma) = experiment: In vitro cytotoxicity; type: cell-based, human; conditions: read-out: IC50 BT-333; 72 h, MTT, mean ± S.D (n = 6)
# How it was run: (§1)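 Adherent cancer cells were exposed to test compound for 72 h. The series was a 3-fold dilution starting at 100 μM.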
# [1] = test system: MDA-MB-231 (triple negative breast cancer cell); experiment: In vitro cytotoxicity; type: cell-based, human; conditions: for IC50: read-out: IC50 MDA-MB-231, 72 h, MTT, mean ± S.D (n = 6)
# How it was run: as §1
# [2] = test system: MRC5 (human lung fibroblast); experiment: Cytotoxicity in normal cells MRC5; type: cell-based; conditions: read-out: IC50 MRC5; mean ± S.D (n = 6)
# MDA-MB-231 cancer cells = experiment: Whole cellular uptake of Au; type: cell-based, human; conditions: 10 μM for 18 h, GFAAS
# How it was run: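 Adherent MDA-MB-231 cells were incubated with the test compound at 10 μM for 18 h. Whole-cell gold content was then measured by graphite furnace AAS. Data are mean ± s.e.m. (n = 3), compared by ordinary one-way ANOVA.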
# MDA-MB-231 cells [3] = experiment: Mitochondria membrane potential determination using TMRE dye; type: cell-based, human; conditions: for effect on mitochondria membrane potential (TMRE fluorescence): 5 and 10 μM for 2 hours
# [4] = Solution stability in DMEM; type: physicochemical; conditions: 48 h, reading at λ = 260 nm
# [5] = test system: mitochondria of MDA-MB-231 cancer cells; experiment: Mitochondria uptake of Au; type: cell-based, human; conditions: 10 μM for 18 h, 20 million cells, GFAAS, n = 2
# How it was run: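 MDA-MB-231 cells (20 million) were treated with test compound at 10 μM for 18 h. Standard fractionation then gave pure mitochondria, and gold content was measured by GFAAS. Data are mean ± s.e.m. (n = 2), compared by ordinary one-way ANOVA.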
# MDA-MB-231 cells [6] = experiment: Intracellular ROS determination; type: cell-based, human; conditions: 10 μM, 90 minutes, DCF-DA, FACS
# How it was run: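 MDA-MB-231 cells were exposed to the test compound at 5 and 10 μM. The text gives 90 min of exposure, and the figure legend gives 2 h. Cells were then stained with 2′,7′-dichlorodihydrofluorescein diacetate, and intracellular fluorescence was read by flow cytometry at 488 nm. Groups were compared by ordinary one-way ANOVA.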
Compound,IC50 (BT-333 (glioblastoma)),IC50 [1],IC50 [2],whole cell uptake (Au content) (MDA-MB-231 cancer cells),effect on mitochondria membrane potential (TMRE fluorescence) (MDA-MB-231 cells [3]),solution stability in DMEM [4],mitochondria uptake (Au) [5],"fold more cytotoxic than Au(III) 3-PF6 counterpart (IC50) ([1]; in both cancer cell lines tested (MDA-MB-231, BT-333))","decrease in TMRE fluorescence intensity (mitochondria membrane potential) (MDA-MB-231 cells [3]; 10 μM, 2 hours)",intracellular ROS produced (MDA-MB-231 cells [6])
"[Au+].[Cl-].c1ccc(P(c2ccccc2)c2ccccc2P(c2ccccc2)c2ccccc2)cc1.c1ccc(P(c2ccccc2)c2ccccc2P(c2ccccc2)c2ccccc2)cc1 [1-AuCl4, bis-[1,2-bis-(diphenylphosphino)benzene]gold(I)]",1300 ± 40 nM,1780 ± 150 nM,930 ± 20 nM,–,–,–,–,–,–,–
"[Au+].[Cl-].c1ccc(P(c2ccccc2)c2ccccc2P(c2ccccc2)c2ccccc2)cc1.c1ccc(P(c2ccccc2)c2ccccc2P(c2ccccc2)c2ccccc2)cc1 [1-BF4, bis-[1,2-bis-(diphenylphosphino)benzene]gold(I)]",660 ± 20 nM,820 ± 110 nM,–,–,–,–,–,–,–,–
"[Au+].[Cl-].c1ccc(P(c2ccccc2)c2ccccc2P(c2ccccc2)c2ccccc2)cc1.c1ccc(P(c2ccccc2)c2ccccc2P(c2ccccc2)c2ccccc2)cc1 [1-Cl, bis-[1,2-bis-(diphenylphosphino)benzene]gold(I)]",410 ± 200 nM,1140 ± 120 nM,1350 ± 40 nM,taken up more effectively compared to 1-AuCl4,did not affect the mitochondria membrane potential significantly,stable in DMEM for 48 h without the formation of new adducts or reduction in peak intensity,214.5 nmol/20 million cells,–,–,–
"[Au+].[Cl-].c1ccc(P(c2ccccc2)c2ccccc2P(c2ccccc2)c2ccccc2)cc1.c1ccc(P(c2ccccc2)c2ccccc2P(c2ccccc2)c2ccccc2)cc1 [1-PF6, bis-[1,2-bis-(diphenylphosphino)benzene]gold(I)]",380 ± 20 nM,300 ± 100 nM,1910 ± 30 nM,taken up more effectively compared to 1-AuCl4,–,–,–,4–16 fold,–,–
"bis-[1,2-bis-(diphenylphosphino)benzene]gold(III) chloride [3-AuCl4]",1380 ± 230 nM,1520 ± 210 nM,4470 ± 50 nM,significantly higher whole cell uptake compared to their Au(I) counterparts,concentration dependent decrease in fluorescence intensity,showed solution stability for 48 h but significant reduction in peak intensity after 1 h of incubation,375 nmol/20 million cells,–,about 53%,significant difference in the ROS produced by 3-AuCl4 compared to 1-Cl
"bis-[1,2-bis-(diphenylphosphino)benzene]gold(III) chloride [3-PF6]",1760 ± 120 nM,4920 ± 210 nM,–,significantly higher whole cell uptake compared to their Au(I) counterparts,–,–,–,–,–,–
